1 molecule from ChEMBL document CHEMBL2010694, “Indolyl and dihydroindolyl N-glycinamides as potent and in vivo active NPY5 antagonists” (Bioorg Med Chem Lett, 2012) can be followed below.

Data set [1] concerns the target T1, Neuropeptide Y receptor type 5 (Homo sapiens, UniProt Q15761).
T1 sequence (Q15761 whole entry): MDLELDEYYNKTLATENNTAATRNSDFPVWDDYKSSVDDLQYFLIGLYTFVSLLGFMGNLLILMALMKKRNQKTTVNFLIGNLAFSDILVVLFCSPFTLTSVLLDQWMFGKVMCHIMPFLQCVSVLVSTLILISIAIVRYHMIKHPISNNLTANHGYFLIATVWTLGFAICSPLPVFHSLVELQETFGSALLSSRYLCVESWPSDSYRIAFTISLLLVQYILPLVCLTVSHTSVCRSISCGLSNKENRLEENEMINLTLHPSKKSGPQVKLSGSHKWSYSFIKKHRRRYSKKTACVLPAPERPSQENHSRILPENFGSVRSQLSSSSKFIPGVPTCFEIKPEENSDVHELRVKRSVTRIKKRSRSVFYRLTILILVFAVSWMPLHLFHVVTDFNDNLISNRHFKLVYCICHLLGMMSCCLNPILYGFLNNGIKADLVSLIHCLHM
In words: Displacement of [125I]peptide YY from human NPY5 receptor. (Displacement assays read how much labelled ligand stays bound in the presence of the test substance.)

In the next data set the test system is Plasma. In words: Plasma concentration in Sprague-Dawley rat at 10 mg/kg, po by LC-MS/MS analysis. Conditions: in vivo. Also on record: dose 10 mg/kg, route oral. It counts as ADME, organism-based. Summed up:
(§1)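 Male Sprague-Dawley rats (300–350 g), femoral artery cannulated; single 10 mg/kg oral dose in an appropriate vehicle, N = 3. Blood taken predose, 1, 2 and 4 h; brains then collected and stored at -80 °C. Equal portions of plasma or homogenized brain from the three rats pooled per time point, protein precipitated, quantified by LC/MS/MS.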

A short description of data set [2]: Plasma concentration in Sprague-Dawley rat at 10 mg/kg, po after 1 hr by LC-MS/MS analysis. It counts as ADME, organism-based. Also on record: dose 10 mg/kg, route oral. Summed up:
as §1

Data set [3] can be described thus: Solubility of the compound at pH 7.4. Format: physicochemical. Conditions: buffer.
The next data set has as its target Cytochrome P450 3A4 (Homo sapiens, UniProt P08684). In words: Inhibition of CYP3A4. It counts as ADME.
For a further data set, the target named is T2, Cytochrome P450 2C8 (Homo sapiens, UniProt P10632).
T2 sequence (P10632 whole entry): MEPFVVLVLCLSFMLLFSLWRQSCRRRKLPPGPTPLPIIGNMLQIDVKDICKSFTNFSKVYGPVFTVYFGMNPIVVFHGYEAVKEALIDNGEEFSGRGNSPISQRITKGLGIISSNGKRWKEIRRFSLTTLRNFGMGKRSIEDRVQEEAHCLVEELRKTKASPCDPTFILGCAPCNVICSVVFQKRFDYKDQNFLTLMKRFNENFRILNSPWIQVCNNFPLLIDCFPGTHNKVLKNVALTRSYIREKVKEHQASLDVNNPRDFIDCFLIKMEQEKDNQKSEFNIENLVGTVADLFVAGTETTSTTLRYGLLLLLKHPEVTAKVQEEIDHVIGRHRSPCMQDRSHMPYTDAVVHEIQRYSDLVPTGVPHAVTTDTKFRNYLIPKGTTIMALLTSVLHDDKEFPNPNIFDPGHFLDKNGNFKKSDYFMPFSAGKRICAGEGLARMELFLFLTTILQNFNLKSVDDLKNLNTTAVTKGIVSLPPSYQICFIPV
As to the kind of experiment: Inhibition of CYP2C8. It counts as ADME.

Data set [4] can be described thus: Clearance in Sprague-Dawley rat blood at 2 mg/kg, po and 1 mg/kg, iv after 24 hrs wash out period by HPLC analysis. Format: ADME, organism-based. Conditions: whole blood. Summed up: (§2)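 Male Sprague-Dawley rats (200–250 g), jugular and carotid artery cannulated; compound dissolved in 20% beta cyclodextrin, pH adjusted with methane sulfonic acid. Serial blood sampled at 12 time points over 24 h post dose by automated sampler; plasma from centrifugation analysed by HPLC; PK parameters by non-compartmental analysis of plasma concentration–time profile.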

Data set [5] can be described thus: Half life in Sprague-Dawley rat plasma at 2 mg/kg, po and 1 mg/kg, iv after 24 hrs wash out period by HPLC analysis. It counts as ADME, organism-based. The gist of the method: as §2
Data set [6] is described as follows: Drug uptake in cPP-induced feeding Sprague-Dawley rat model brain at 1 mg/kg, po after 1 hr. It counts as ADME, organism-based. Also on record: dose 1 mg/kg, route oral. Conditions: read-out: Drug uptake. The gist of the method: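 Satellite animals from the cPP feeding study dosed orally at 0.1, 1 or 10 mg/kg; plasma (ng/mL) and brain (ng/g) levels measured 1 h after dosing.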

pIC50, pKi: −log10 of the molar value. In brackets after ≈: the same amount, converted by molar mass.

Sequence of Cytochrome P450 3A4 (P08684 whole entry): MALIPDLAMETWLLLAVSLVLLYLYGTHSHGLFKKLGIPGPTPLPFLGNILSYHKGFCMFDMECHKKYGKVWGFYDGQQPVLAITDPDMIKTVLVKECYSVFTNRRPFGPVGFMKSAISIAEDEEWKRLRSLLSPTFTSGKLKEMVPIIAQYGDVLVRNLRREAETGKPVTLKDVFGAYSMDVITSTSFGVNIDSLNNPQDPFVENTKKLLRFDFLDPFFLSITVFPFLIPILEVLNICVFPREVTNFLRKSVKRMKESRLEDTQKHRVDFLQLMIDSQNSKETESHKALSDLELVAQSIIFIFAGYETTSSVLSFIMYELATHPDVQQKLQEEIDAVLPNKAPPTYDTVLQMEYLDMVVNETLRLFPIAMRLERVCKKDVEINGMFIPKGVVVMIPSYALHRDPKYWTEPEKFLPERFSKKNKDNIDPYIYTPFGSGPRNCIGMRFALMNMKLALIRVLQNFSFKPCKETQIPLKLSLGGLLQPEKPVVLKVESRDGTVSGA

On to `CC(C)S(=O)(=O)NC[C@H]1CC[C@H](NC(=O)CN2CCc3cc(Cl)ccc32)CC1`, for which the pKi in data set [1] was 9.30. In the data set on Plasma, this molecule gave a concentration of 5.61 µM. The values for the concentration at 1 h in [2] and in data set [6] were 5.47 µM and 104 ng/g, respectively. For the same molecule, the solubility in [3] was found to be 154 µM (≈ 65.9 µg/mL). Further, the negative logarithm of the IC50 (pIC50) is 6.15 at Cytochrome P450 3A4 and 5.09 at Cytochrome P450 2C8. The same molecule showed a clearance in [4] of 23.3 mL/min/kg. Further, the half-life in data set [5] was 4.4 h.

Usually pKi stands for the Ki on a negative log10 scale, so that one unit is a factor of ten. Usually solubility stands for the dissolved amount per volume that the medium holds. The low end stands for little dissolved substance, the high end for much dissolved substance. In general, pIC50 refers to the negative decadic logarithm of the IC50, by convention in mol/L. One may read the half-life as how long it takes for the measured level to halve. The low end stands for fast loss, the high end for slow loss.
